This is an account of results in ChEMBL document CHEMBL1151732, “Synthesis and anticancer activity comparison of phenylalkyl isoselenocyanates with corresponding naturally occurring and synthetic isothiocyanates” (J Med Chem, 2008).

Activity calls are given as the source filed them. No cut-off for these calls is given here.

Series [1] concerns UACC-903. The experiment in a line: Cytotoxicity against human UACC-903 cells after 24 hrs by MTS assay. Conditions: UACC-903, 24 h.
For series [2], the system named is UACC-903. Nature of the series: Cytotoxicity against human UACC-903 cells assessed as decrease in cell viability after 24 hrs by MTS assay relative to control. It is filed as functional, cell-based. The conditions noted are these: for IC50: UACC-903, 24 h. A digest of the protocol:
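UACC 903 melanoma cells, 5×10^3 per well in DMEM with 10% FBS, were exposed after 24 h to DMSO or 5, 10 or 15 μM agent for 24 h. Viability was read by MTS tetrazolium reduction to formazan and expressed as percent of DMSO control, as the mean of three independent experiments with SEM.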

In series [3] the test system is UACC-903. The experiment in a line: Antiproliferative activity against human UACC-903 cells assessed as BrdU incorporation after 24 hrs by ELISA relative to control. Type of series: functional, cell-based. In outline: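 UACC 903 cells, 5×10^3 per well, treated 24 h with DMSO vehicle or increasing concentrations of test agents. Proliferating cells were measured by BrdU incorporation with a BrdU ELISA kit. Values are expressed as percent of DMSO-treated cells, as the mean of three independent experiments with SEM.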
(Uptake of a labelled nucleoside into DNA is a usual measure of proliferation.)

For series [4], the system named is HT-1080. Nature of the series: Cytotoxicity against human HT1080 cells after 24 hrs by MTS assay. The conditions noted are these: HT-1080, 24 h. Background: Formazan colour is commonly taken as a measure of viable cells.
Series [5] concerns UACC-903. Nature of the series: Induction of apoptosis in human UACC-903 cells assessed as increase in caspase 3 activity after 24 hrs relative to control. Type of series: functional, cell-based. A digest of the protocol:
(§1)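 Apoptosis was measured in UACC 903 cells seeded at 5×10^3 per well and treated 24 h with DMSO vehicle or increasing agent concentrations. Combined caspase-3/7 activity was read with the Apo-ONE homogeneous caspase-3/7 kit and reported as fold increase over vehicle-treated cells, averaged over three independent experiments with SEM.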

The test system of series [6] is MDA-MB-231. Nature of the series: Cytotoxicity against human MDA-MB-231 cells after 24 hrs by MTS assay. Conditions: MDA-MB-231, 24 h.
The test system of series [7] is UACC-903. Nature of the series: Induction of apoptosis in human UACC-903 cells assessed as increase in caspase 7 activity after 24 hrs relative to control. It is filed as functional, cell-based. In outline: as §1
In series [8] the test system is UACC-903. Nature of the series: Antitumor activity in human UACC-903 cells xenografted in Harlan Sprague-Dawley athymic nude mouse assessed as reduction in tumor size at 0.76 uM, ip administered three times per week. Type of series: functional. A digest of the protocol:
(§2)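 Female athymic nude mice aged 4–6 weeks received 5×10^6 UACC 903 cells s.c. in 0.2 ml DMEM/10% FBS above both rib cages. After six days they were randomized (5 mice/group, 2 tumors/mouse) and dosed i.p. with 0.76 μmoles (3 ppm selenium) Mon/Wed/Fri; controls received DMSO vehicle. Caliper tumor volume (mm³) and body weight were recorded thrice weekly.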
On the technique in general: In xenograft studies the graft and the host belong to different species.

The subject of series [9] is Mus musculus. The experiment in a line: Toxicity in human UACC-903 cells xenografted in Harlan Sprague-Dawley athymic nude mouse assessed as effect on body weight at 2.5 uM, ip administered three times per week. Type of series: organism-based. Conditions: in vivo. In outline: (§3)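 UACC 903 xenografts: 5×10^6 cells s.c. in 0.2 ml DMEM/10% FBS at both flanks of 4–6-week-old female athymic nude mice. From day six, mice were randomized (5/group, 2 tumors each) and given 2.5 μmoles i.p. three times weekly (Mon/Wed/Fri), with DMSO vehicle controls. Tumor size (calipers, mm³) and body weight were measured thrice weekly.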

For series [10], the system named is UACC-903. Nature of the series: Antitumor activity in human UACC-903 cells xenografted in Harlan Sprague-Dawley athymic nude mouse assessed as reduction in tumor size at 2.5 uM, ip administered three times per week. The arrangement: scale not given: the % may be the effect or the level left. Type of series: functional. A digest of the protocol: as §3
The test system of series [11] is PC-3. Nature of the series: Cytotoxicity against human PC-3 cells after 24 hrs by MTS assay. Conditions: PC-3, 24 h.
The subject of series [12] is T98G. Nature of the series: Cytotoxicity against human T98G cells after 24 hrs by MTS assay.
Series [13] concerns Caco-2. Nature of the series: Cytotoxicity against human Caco-2 cells after 24 hrs by MTS assay. Conditions: Caco-2, 24 h.
Series [14] relates to Mus musculus. Nature of the series: Toxicity in human UACC-903 cells xenografted in Harlan Sprague-Dawley athymic nude mouse assessed as effect on body weight at 0.76 uM, ip administered three times per week. The conditions noted are these: in vivo. Type of series: organism-based. A digest of the protocol: as §2

The IC50 is the midpoint of a concentration-inhibition curve. As to `CC(=O)NC(CSC(=[Se])NCCCCc1ccccc1)C(=O)O` (stereo not drawn), the IC50 came out at 17 µM in series [1] and 10 µM in [2].

In the case of `CC(=O)NC(CSC(=S)NCCCCc1ccccc1)C(=O)O` (stereo not drawn), the IC50 in series [1] and in series [2] was 24 µM in each case.

On to `S=C=NCc1ccccc1` [BENZYL ISOTHIOCYANATE], for which the Activity result in series [3] is “Dose-dependent effect”; in [5] it was “Dose-dependent effect”; in series [7], “Dose-dependent effect”; in [9], “Non-toxic”; in [10] it was 40%; in series [2], “Dose-dependent effect”. The 50% inhibitory concentration (IC50) in series [1] is 15 µM; in [4] it was > 50 µM; in series [6], 42 µM; in series [11], > 50 µM; in [12] it was > 100 µM; in series [13] it was 15 µM. Moreover, the outcome in series [8] was inactive.

Regarding `[Se]=C=NCc1ccccc1` [BENZYLISOSELENOCYANATE], the Activity entry in series [3] was “Dose-dependent effect”; in series [14], “Non-toxic”; in series [5] it was “Dose-dependent effect”; in series [7], “Dose-dependent effect”; in [2], “Dose-dependent effect”. Besides, the IC50 in [1] was 16 µM; in series [4], 13 µM; in [6], 29 µM; in series [11], 24 µM; in series [12], 43 µM; in series [13], 13 µM.

Consider `[Se]=C=NCCc1ccccc1` [PHENETHYLISOSELENOCYANATE], for which the Activity entry in [3] is “Dose-dependent effect”; in series [14], “Non-toxic”; in series [5] it was “Dose-dependent effect”; in [7], “Dose-dependent effect”; in series [8], 30%; in series [2] it was “Dose-dependent effect”. Also, the concentration for half-maximal inhibition (IC50) in series [1] is 12 µM; in series [4], 12 µM; in series [6] it was 20 µM; in series [11], 16 µM; in [12], 24 µM; in series [13], 11 µM.

For the compound `S=C=NCCc1ccccc1` [PHENETHYLISOTHIOCYANATE], the Activity entry in [3] is “Dose-dependent effect”; in [5] it was “Dose-dependent effect”; in series [7], “Dose-dependent effect”; in series [9], “Non-toxic”; in series [10], 40%; in series [2], “Dose-dependent effect”. For the same compound, the concentration for half-maximal inhibition (IC50) in series [1] is 12 µM; in series [4], 15 µM; in series [6], 38 µM; in series [11], 24 µM; in series [12] it was > 100 µM; in [13], 14 µM. The result in [8] was inactive.

For `[Se]=C=NCCCCc1ccccc1` [PHENYLBUTYL ISOSELENOCYANATE], the Activity result was “Dose-dependent effect” in series [3]; “Non-toxic” in [14]; “Dose-dependent effect” in series [5]; “Dose-dependent effect” in series [7]; 30% in series [8]; “Dose-dependent effect” in series [2]. Further, the IC50 in [1] came to 10 µM; in series [4] it was 11 µM; in series [6], 21 µM; in [11] it was 19 µM; in [12] it was 27 µM; in series [13], 12 µM.

For the compound `S=C=NCCCCc1ccccc1` [PHENYLBUTYL ISOTHIOCYANATE], the Activity entry was “Dose-dependent effect” in series [3]; “Dose-dependent effect” in series [5]; “Dose-dependent effect” in series [7]; “Non-toxic” in series [9]; 40% in [10]; “Dose-dependent effect” in [2]. Also, the IC50 in [1] stood at 16 µM; in series [4] it was 15 µM; in series [6], 27 µM; in series [11], 24 µM; in [12] it was 35 µM; in [13] it was 27 µM. Moreover, the result in series [8] was inactive.

With `[Se]=C=NCCCCCCc1ccccc1` [PHENYLHEXYL ISOSELENOCYANATE], the Activity entry is “Dose-dependent effect” in series [3]; “Non-toxic” in [14]; “Dose-dependent effect” in series [5]; “Dose-dependent effect” in series [7]; 30% in [8]; “Dose-dependent effect” in series [2]. Further, the IC50 in [1] was 10 µM; in series [4], 12 µM; in [6], 22 µM; in series [11] it was 14 µM; in series [12] it was 23 µM; in series [13], 10 µM.

In the case of `S=C=NCCCCCCc1ccccc1` [PHENYLHEXYL ISOTHIOCYANATE], the Activity result was “Dose-dependent effect” in series [3]; “Dose-dependent effect” in series [5]; “Dose-dependent effect” in [7]; “Non-toxic” in series [9]; 40% in series [10]; “Dose-dependent effect” in [2]. The IC50 is 15 µM in [1]; 29 µM in series [4]; 24 µM in series [6]; 17 µM in [11]; 26 µM in series [12]; 49 µM in series [13]. Also, in [8], the outcome was inactive.
